Source: ChEMBL document CHEMBL4382284, “Acrylamide Functional Group Incorporation Improves Drug-like Properties: An Example with EGFR Inhibitors” (ACS Med Chem Lett, 2019)
Converted amounts (≈) assume the structure as drawn.

Experiments:
[1] = target: Epidermal growth factor receptor (Homo sapiens, UniProt P00533); assay: Inhibition of human EGFR using poly[Glu:Tyr] (4:1) as substrate measured after 20 mins in presence of [gamma33P]ATP by filter-binding assay
A549 = assay: Cytotoxicity against human A549 cells after 72 hrs by MTT assay; format: functional, cell-based; conditions: A549, 72 h
[2] = Thermodynamic solubility of the compound in pH 7.4 phosphate buffered saline measured after 24 hrs by UV-HPLC analysis; format: physicochemical; conditions: read-out: Therm_solubility
[3] = Thermodynamic solubility of the compound in 1-octanol solution measured after 24 hrs by UV-HPLC analysis; format: physicochemical; conditions: read-out: Therm_solubility
[4] = 1-Octanol-buffer partition coefficient, log D of compound at pH 7.4 after 24 hrs by shake-flask method; format: physicochemical; conditions: for logD at 24 h: 1-octanol/buffer, pH 7.4
Method in brief: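 Shake-flask partition between 1-octanol and pH 7.4 aqueous solution, mixed at 1/2 (v/v) octanol/aqueous; log D taken at pH 7.4.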

[5] = GSH reactivity in pH 7.4 phosphate buffer assessed as half life measured every 15 mins by HPLC analysis; format: physicochemical; conditions: phosphate buffer with GSH
Method in brief: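 Half-life measured on incubation with glutathione at pH 7.4 and 37 °C, compound to glutathione 1/10.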

Vero = assay: Cytotoxicity against African green monkey Vero cells assessed as reduction in cell viability after 72 hrs by MTT assay; format: ADME, cell-based; conditions: Chlorocebus sabaeus
[6] = target: Voltage-gated inwardly rectifying potassium channel KCNH2 (Homo sapiens, UniProt Q12809); assay: Inhibition of human ERG
Voltage-gated inwardly rectifying potassium channel KCNH2, sequence (Q12809 whole entry): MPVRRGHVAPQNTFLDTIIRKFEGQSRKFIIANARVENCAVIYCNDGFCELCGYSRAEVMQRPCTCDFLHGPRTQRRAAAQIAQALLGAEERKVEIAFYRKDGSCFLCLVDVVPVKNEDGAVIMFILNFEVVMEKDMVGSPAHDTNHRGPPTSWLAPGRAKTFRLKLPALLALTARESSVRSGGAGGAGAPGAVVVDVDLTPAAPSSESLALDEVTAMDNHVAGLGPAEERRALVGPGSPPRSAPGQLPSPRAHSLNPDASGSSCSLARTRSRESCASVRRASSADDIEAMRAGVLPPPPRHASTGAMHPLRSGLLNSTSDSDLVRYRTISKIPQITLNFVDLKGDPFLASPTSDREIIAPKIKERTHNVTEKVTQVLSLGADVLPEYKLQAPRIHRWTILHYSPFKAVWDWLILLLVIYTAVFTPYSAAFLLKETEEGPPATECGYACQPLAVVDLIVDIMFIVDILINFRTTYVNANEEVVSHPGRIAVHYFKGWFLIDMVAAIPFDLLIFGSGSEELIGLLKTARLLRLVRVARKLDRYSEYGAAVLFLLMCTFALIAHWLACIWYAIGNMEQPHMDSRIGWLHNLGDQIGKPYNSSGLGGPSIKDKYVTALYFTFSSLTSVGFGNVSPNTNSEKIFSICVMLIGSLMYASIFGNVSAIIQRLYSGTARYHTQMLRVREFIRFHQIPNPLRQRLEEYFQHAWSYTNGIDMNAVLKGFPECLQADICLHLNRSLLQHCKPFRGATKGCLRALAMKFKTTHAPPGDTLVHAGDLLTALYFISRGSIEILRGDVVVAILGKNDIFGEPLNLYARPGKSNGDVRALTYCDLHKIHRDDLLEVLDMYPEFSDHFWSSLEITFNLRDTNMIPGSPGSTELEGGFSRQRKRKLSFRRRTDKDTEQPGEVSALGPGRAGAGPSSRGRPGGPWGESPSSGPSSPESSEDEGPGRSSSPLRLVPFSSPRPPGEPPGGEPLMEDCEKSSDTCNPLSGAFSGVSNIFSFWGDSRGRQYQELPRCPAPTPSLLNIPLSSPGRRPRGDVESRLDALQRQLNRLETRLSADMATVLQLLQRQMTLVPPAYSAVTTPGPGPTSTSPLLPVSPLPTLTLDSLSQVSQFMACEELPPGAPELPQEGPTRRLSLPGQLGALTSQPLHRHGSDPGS

[7] = Cytotoxicity against human FHS cells assessed as reduction in cell viability after 72 hrs by MTT assay

Epidermal growth factor receptor, sequence (P00533 whole entry): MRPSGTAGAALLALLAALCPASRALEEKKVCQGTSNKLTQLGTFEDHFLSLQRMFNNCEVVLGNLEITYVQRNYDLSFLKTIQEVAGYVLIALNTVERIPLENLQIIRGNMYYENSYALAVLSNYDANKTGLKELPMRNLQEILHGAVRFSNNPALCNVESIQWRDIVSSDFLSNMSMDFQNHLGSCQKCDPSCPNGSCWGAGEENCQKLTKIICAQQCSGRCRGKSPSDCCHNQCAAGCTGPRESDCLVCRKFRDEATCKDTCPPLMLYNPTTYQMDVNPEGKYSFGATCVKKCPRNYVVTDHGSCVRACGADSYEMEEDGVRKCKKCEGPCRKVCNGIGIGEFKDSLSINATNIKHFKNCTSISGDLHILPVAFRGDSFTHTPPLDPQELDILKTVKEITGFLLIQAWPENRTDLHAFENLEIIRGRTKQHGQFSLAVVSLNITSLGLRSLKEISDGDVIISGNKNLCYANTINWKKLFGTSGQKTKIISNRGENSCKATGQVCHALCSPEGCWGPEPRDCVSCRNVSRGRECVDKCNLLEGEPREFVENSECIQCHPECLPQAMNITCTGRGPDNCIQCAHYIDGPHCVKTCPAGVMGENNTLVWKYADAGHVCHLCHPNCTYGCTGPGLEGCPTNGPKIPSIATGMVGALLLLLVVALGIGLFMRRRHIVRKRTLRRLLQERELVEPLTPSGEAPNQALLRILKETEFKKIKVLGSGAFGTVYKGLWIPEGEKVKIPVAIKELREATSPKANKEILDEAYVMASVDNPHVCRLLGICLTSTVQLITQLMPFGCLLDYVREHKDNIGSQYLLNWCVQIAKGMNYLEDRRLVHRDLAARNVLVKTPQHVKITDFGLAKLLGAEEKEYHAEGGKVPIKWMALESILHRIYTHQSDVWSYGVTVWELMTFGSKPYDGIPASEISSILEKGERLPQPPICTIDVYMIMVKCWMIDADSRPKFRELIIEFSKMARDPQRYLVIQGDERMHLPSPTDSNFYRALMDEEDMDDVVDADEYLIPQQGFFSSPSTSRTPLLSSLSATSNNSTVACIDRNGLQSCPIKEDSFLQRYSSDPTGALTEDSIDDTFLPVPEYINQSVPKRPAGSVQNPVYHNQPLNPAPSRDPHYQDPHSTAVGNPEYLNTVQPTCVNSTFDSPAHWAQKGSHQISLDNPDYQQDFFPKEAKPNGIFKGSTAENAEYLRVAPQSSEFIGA

| Structure (SMILES) | IC50 [1] | solubility thermodynamic at 24 h [2] | solubility thermodynamic at 24 h [3] | IC50 (A549) | other results |
| --- | --- | --- | --- | --- | --- |
| C=CC(=O)N(c1ccc(F)c(C(F)(F)F)c1)c1ncnc2cc(OC)c(OCCCN3CCOCC3)cc12 | > 1000 nM | – | – | – | – |
| C=CC(=O)N(c1ccc(Cl)c(Cl)c1)c1ncnc2cc(OC)c(OCCCN3CCOCC3)cc12 | 31.7 nM | 630 µM (≈ 326 µg/mL) | 4470 µM (≈ 2310 µg/mL) | 5720 nM | logD at 24 h [4]: 3.57; half-life [5]: 17 min |
| COc1cc2ncnc(Nc3cccc(Cl)c3F)c2cc1OCCCN1CCOCC1 | – | – | – | 7510 nM | – |
| C=CC(=O)N(c1ccc(F)c(F)c1)c1ncnc2cc(OC)c(OCCCN3CCOCC3)cc12 | 368 nM | – | – | – | – |
| C=CC(=O)N(c1ccc(F)c(C)c1)c1ncnc2cc(OC)c(OCCCN3CCOCC3)cc12 | 499 nM | – | – | – | – |
| C=CC(=O)N(c1ccc(F)cc1F)c1ncnc2cc(OC)c(OCCCN3CCOCC3)cc12 | 302 nM | – | – | – | – |
| C=CC(=O)N(c1cccc(C(F)(F)F)c1)c1ncnc2cc(OC)c(OCCCN3CCOCC3)cc12 | 844 nM | – | – | – | – |
| C=CC(=O)N(c1cc(F)c(F)cc1F)c1ncnc2cc(OC)c(OCCCN3CCOCC3)cc12 | 500 nM | – | – | – | – |
| C=CC(=O)N(c1cccc(Cl)c1F)c1ncnc2cc(OC)c(OC(=O)N3CCN(C)C[C@H]3C)cc12 | – | 30 µM (≈ 15.4 µg/mL) | 5020 µM (≈ 2580 µg/mL) | 6100 nM | logD at 24 h [4]: 2.46; half-life [5]: 27.5 min |
| C=CC(=O)N(c1cc(Cl)ccc1F)c1ncnc2cc(OC)c(OCCCN3CCOCC3)cc12 | 133 nM | – | – | – | – |
| C=CC(=O)N(c1ccc(OC)cc1F)c1ncnc2cc(OC)c(OCCCN3CCOCC3)cc12 | > 1000 nM | – | – | – | – |

More lines, main results first:

| IC50 [1] | solubility thermodynamic at 24 h [2] | solubility thermodynamic at 24 h [3] | Structure (SMILES) | IC50 (A549) | other results |
| --- | --- | --- | --- | --- | --- |
| 234 nM | – | – | C=CC(=O)N(c1ccc(Cl)cc1F)c1ncnc2cc(OC)c(OCCCN3CCOCC3)cc12 | – | – |
| 52.6 nM | 1200 µM (≈ 601 µg/mL) | 5600 µM (≈ 2810 µg/mL) | C=CC(=O)N(c1cccc(Cl)c1F)c1ncnc2cc(OC)c(OCCCN3CCOCC3)cc12 | 450 nM | logD at 24 h [4]: 2.64; half-life [5]: 49 min |
| 65.2 nM | 1650 µM (≈ 827 µg/mL) | 4540 to 4940 µM (≈ 2270 to 2470 µg/mL) | C=CC(=O)N(c1ccc(F)c(Cl)c1)c1ncnc2cc(OC)c(OCCCN3CCOCC3)cc12 | 150 nM | IC50 (Vero): > 10000 nM; IC50 [6]: > 10000 nM; inhibition (INH) ([6]; human): 20%; logD at 24 h [4]: 2.01; IC50 [7]: > 10000 nM; half-life [5]: 85.1 min |
| – | < 10 µM | 1400 µM (≈ 626 µg/mL) | COc1cc2ncnc(Nc3ccc(F)c(Cl)c3)c2cc1OCCCN1CCOCC1 [GEFITINIB] | – | logD ([4]; octanol/water, pH 7.4, 24 h): 2.41 |
| – | 20 µM (≈ 9.2 µg/mL) | 4540 µM (≈ 2090 µg/mL) | COc1cc2ncnc(Nc3cccc(Cl)c3F)c2cc1OC(=O)N1CCN(C)C[C@H]1C [AZD-3759] | 28700 nM | logD at 24 h [4]: 2.84 |
| 1 nM | – | 4570 µM (≈ 2120 µg/mL) | COc1cc2ncnc(Nc3ccc(Cl)c(Cl)c3)c2cc1OCCCN1CCOCC1 | 24700 nM | – |
